Active and inactive are the calls of the source. The rule behind the calls is not given here.
Columns and labels:
RAW264.7 [1] = assay: Antiinflammatory activity in mouse RAW264.7 cells assessed as reduction in LPS-induced TNF-alpha level up to 1 uM incubated for 4 hrs prior to 460 nm LED light illumination for 1 hr followed by 6 hrs incubation under dark condition and subsequent LPS-stimulation and measured after 1 hr by ELISA; format: functional, cell-based
In short: (§1)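 RAW 264.7 cells seeded at 1.0×10^4/well, 24 h; compound 0.04–50 μM (0.4% DMSO vehicle) for 4 h without light; one plate then given blue LED (66,351 lx) 1 h at 37 °C. Both plates held 6 h dark at 37 °C, then E. coli O127:B8 LPS 1 μg/mL final for 1 h; supernatant TNF-α by mouse ELISA; 3 experiments, 2 technical replicates, mean ± SEM.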

[2] = Drug uptake in mouse RAW264.7 cells assessed as intracellular accumulation at 50 uM after 4 hrs by Hoechst 33342 staining based fluorescence inverted microscopic method; format: ADME, cell-based; settings: raw264.7, 4 h
In short: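 RAW 264.7 cells seeded at 1.0×10^4 cells/[…] in chamber slides, adhered 24 h, exposed to 50 μM compound (from 25 mM DMSO stock; 0.4% DMSO final) 4 h with minimal light; Hoechst 33342 15 min, three PBS washes; imaged at 20x, blue channel ex 310–390/em 420–470 nm.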

Albumin [3] = target: T1, Albumin (Bos taurus, UniProt P02769); assay: Binding affinity to bovine serum albumin at pH 7.4 TRIS buffer at 1:1 ratio of compound to protein by fluorescence based assay; format: ADME; settings: cattle, isolated protein
T1 sequence (P02769 whole entry): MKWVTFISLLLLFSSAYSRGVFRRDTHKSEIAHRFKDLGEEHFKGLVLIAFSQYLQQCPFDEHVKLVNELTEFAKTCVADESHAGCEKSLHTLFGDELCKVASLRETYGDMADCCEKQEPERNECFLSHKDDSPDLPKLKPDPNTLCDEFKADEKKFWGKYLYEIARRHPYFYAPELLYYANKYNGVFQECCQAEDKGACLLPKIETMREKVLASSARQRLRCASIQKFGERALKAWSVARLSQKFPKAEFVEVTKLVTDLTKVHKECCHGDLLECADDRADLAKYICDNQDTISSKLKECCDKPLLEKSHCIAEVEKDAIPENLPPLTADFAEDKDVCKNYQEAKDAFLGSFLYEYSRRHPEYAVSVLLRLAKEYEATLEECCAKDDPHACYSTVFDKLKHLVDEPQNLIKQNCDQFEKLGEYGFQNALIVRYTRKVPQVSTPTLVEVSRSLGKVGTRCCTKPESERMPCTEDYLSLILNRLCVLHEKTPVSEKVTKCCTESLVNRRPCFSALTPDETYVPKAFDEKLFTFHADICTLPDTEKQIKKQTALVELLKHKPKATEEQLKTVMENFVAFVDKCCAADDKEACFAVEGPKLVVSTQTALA
In short: (§2)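 Tryptophan fluorescence quench of BSA (1.4 μM) in TRIS buffer pH 7.4 at 295 K, excitation 282 nm, titrated with compound at 0–22.4 μM; data fitted by Stern-Volmer and modified Stern-Volmer plots.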

RAW264.7 [4] = assay: Cytotoxicity against mouse RAW264.7 cells assessed as reduction in cell viability incubated for 1 hr under 460 nm LED light illumination and measured after 23 hrs by MTT assay; format: cell-based; settings: for Activity: mouse, raw264.7
In short: (§3)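 RAW 264.7 cells (within 5 passages, phenol-red-free DMEM-F12K, 10% FBS) seeded at 1.0×10^4/well for 24 h, then dosed 0.08–100 μM (≤0.4% DMSO). Light arm: blue LED array (66,351 lx) 1 h, then 23 h more; dark arm kept unlit. MTT 4 h, formazan in DMSO, A560 minus A750, normalised to vehicle; 3 biological × 3 technical replicates, mean ± SEM.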

RAW264.7 [5] = assay: Antiinflammatory activity in mouse RAW264.7 cells assessed as reduction in LPS-induced TNF-alpha expression at up to 50 uM preincubated for 4 hrs followed by 6 hrs incubation under dark condition and subsequent LPS-stimulation and measured after 1 hr by ELISA; format: functional, cell-based; in short: as §1
[6] = Drug metabolism in mouse RAW264.7 cells assessed as CO release at 50 uM incubated 4 hrs prior to compound washout followed by 1-Ac addition for 30 mins and subsequent 460 nm LED light illumination for 1 hr by Hoechst 33342 dye based fluorescence assay; format: ADME, cell-based; settings: raw264.7, 4 h
In short: (§4)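 RAW 264.7 cells on chamber slides given 50 μM compound 4 h, then washed 3x with plain medium or left unwashed; Nile red CO sensor 1-Ac 5 μM final (0.2% DMSO) 30 min; blue LED (66,351 lx, 2 cm) 1 h at 37 °C, then 1 h dark at 37 °C; Hoechst 33342 stain; red channel ex 550–600/em 598–660 nm.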

RAW264.7 [7] = assay: Dark toxicity against mouse RAW264.7 cells assessed as reduction in cell viability up to 100 uM after 24 hrs by MTT assay; format: cell-based; settings: raw264.7, 24 h; in short: as §3
Albumin [8] = target: T1, Albumin; assay: Binding affinity to bovine serum albumin at pH 7.4 TRIS buffer by fluorescence based Stern-Volmer plot analysis; format: ADME; settings: cattle, isolated protein; in short: as §2
[9] = Absorption property of the compound in DMSO assessed as reduction in absorption wavelength at 0.05 mmol incubated for 14 hrs under 419 nm light illumination; format: physicochemical
[10] = Drug metabolism in DMSO assessed as CO release at 0.05 mmol incubated for 24 hrs under 419 nm light illumination
RAW264.7 [11] = assay: Cytotoxicity against mouse RAW264.7 cells assessed as reduction in cell viability up to 100 uM incubated for 1 hr under 460 nm LED light illumination and measured after 23 hrs by MTT assay; format: cell-based; settings: raw264.7, 1 h; in short: as §3
[12] = Absorption property of the compound in DMSO assessed as minimum absorption wavelength at 100 uM; format: physicochemical
[13] = Drug metabolism in DMSO assessed as sodium 7-(benzoyloxy)-6-carboxynaphthalene-1-sulfonate metabolite formation at 0.05 mmol incubated for 24 hrs under 419 nm light illumination by FTIR analysis
[14] = Solubility of the compound in FBS supplemented DMEM-F12 medium at < 50 mM; format: physicochemical
[15] = Drug metabolism in DMSO assessed as sodium 7-(benzoyloxy)-6-carboxynaphthalene-1-sulfonate metabolite formation at 0.05 mmol incubated for 24 hrs under 419 nm light illumination by 2D-COSY analysis
[16] = Stability of the compound in FBS supplemented DMEM-F12 medium incubated for >= 1 month under dark condition
[17] = Solubility of the compound in DMSO at < 50 mM; format: physicochemical
[18] = Absorption property of the compound in pH 7.4 PBS buffer assessed as absorption wavelength at 100 uM; format: physicochemical; settings: pH 7.4, 100 µM
[19] = Drug metabolism in DMSO assessed as sodium 7-(benzoyloxy)-6-carboxynaphthalene-1-sulfonate metabolite formation at 0.05 mmol incubated for 24 hrs under 419 nm light illumination by 13C-NMR analysis
[20] = Stability of the compound in DMSO incubated for >= 1 month under dark condition; format: physicochemical
[21] = Drug metabolism in mouse RAW264.7 cells assessed as CO release at 50 uM preincubated 4 hrs followed by 1-Ac addition for 30 mins and subsequent 460 nm LED light illumination for 1 hr by Hoechst 33342 dye based fluorescence assay; format: ADME, cell-based; settings: raw264.7, 50 µM; in short: as §4
[22] = Absorption property of the compound in 10% FBS supplemented DMEM-F12 medium assessed as absorption wavelength at 100 uM; format: physicochemical
[23] = Drug uptake in mouse RAW264.7 cells assessed as extracellular accumulation at 50 uM incubated for 4 hrs under dark condition followed by compound washout by Hoechst 33342 staining based fluorescence inverted microscopic method; format: ADME, cell-based; settings: raw264.7, 4 h
In short: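 After 4 h dark incubation of RAW 264.7 cells with 50 μM compound, cells washed with medium containing 10% FBS; pooled washes read by fluorescence (ex 410 nm, slit 3.0 nm) against a 50 μM standard.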

[24] = Stability of the compound in PBS buffer incubated for >= 1 month under dark condition; format: physicochemical
[25] = Stability of the compound in water incubated for >= 1 month under dark condition; format: physicochemical; settings: buffer
[26] = Drug metabolism in DMSO assessed as sodium 7-(benzoyloxy)-6-carboxynaphthalene-1-sulfonate metabolite formation at 0.05 mmol incubated for 24 hrs under 419 nm light illumination by HSQC analysis
[27] = Emission property of the compound in DMSO assessed as excited state emission wavelength at 100 uM; format: physicochemical
[28] = Emission property of the compound in 10% FBS supplemented DMEM-F12 medium assessed as excitation wavelength; format: physicochemical
[29] = Emission property of the compound in pH 7.4 PBS buffer assessed as excited state emission wavelength at 100 uM; format: physicochemical; settings: pH 7.4, 100 µM
[30] = Drug metabolism in DMSO assessed as sodium 7-(benzoyloxy)-6-carboxynaphthalene-1-sulfonate metabolite formation at 0.05 mmol incubated for 24 hrs under 419 nm light illumination by HMBC analysis
[31] = Emission property of the compound in water assessed as emission wavelength at 100 uM; format: physicochemical; settings: buffer
In short: (§5)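 Emission spectra recorded at 0.1 mM in water, 10 mM PBS pH 7.4, or DMEM/F12K with 10% FBS; excitation 410 nm or 467 nm, slit width 3.0 nm.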

[32] = Drug metabolism in DMSO assessed as sodium 7-(benzoyloxy)-6-carboxynaphthalene-1-sulfonate metabolite formation at […] after 24 hrs illuminated with visible light by 1H-NMR analysis
In short: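 Roughly 0.05 mmol compound in 5.0 mL DMSO, under air, irradiated in a photoreactor with 419 nm lamps (2,450 lx) until the lowest-energy absorption band disappeared (~24 h); photoproduct then characterised.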

[33] = Emission property of the compound in 10% FBS supplemented DMEM-F12 medium assessed as emission wavelength at 100 uM; format: physicochemical; in short: as §5
[34] = Absorption property of the compound in water assessed as absorption wavelength at 100 uM; format: physicochemical; settings: buffer
[35] = Solubility of the compound in water at < 50 mM; format: physicochemical; settings: buffer
[36] = Emission property of the compound in DMSO assessed as tautomeric state emission wavelength at 100 uM; format: physicochemical
[37] = Solubility of the compound in PBS buffer at < 50 mM; format: physicochemical
[38] = Drug metabolism in DMSO assessed as sodium 7-(benzoyloxy)-6-carboxynaphthalene-1-sulfonate metabolite formation at 0.05 mmol incubated for 24 hrs under 419 nm light illumination by ESI/APCI-MS analysis

O=c1c(O)c(-c2ccccc2)oc2cc3ccccc3cc12
Activity (RAW264.7 [1]): Active
Drug uptake [2]: Active
Activity (Albumin [3]): Active
IC50 (RAW264.7 [4]; Mus musculus, RAW264.7): 22.4 µM
Activity (RAW264.7 [5]): Active
Drug metabolism [6]: Metabolite_Detected
Activity (RAW264.7 [7]): Non-Toxic
Ka (Albumin [8]): 3.2 ×10³ /M
Activity [9]: Active
Drug metabolism [10]: Metabolite detected

O=c1c(O)c(-c2ccccc2)oc2cc3c(S(=O)(=O)[O-])cccc3cc12.[Na+]
Activity (RAW264.7 [1]): Active
Drug uptake [2]: Not Active
Activity (RAW264.7 [11]): Non-Toxic
Activity (Albumin [3]): Active
Activity (RAW264.7 [5]): Active
Drug metabolism [6]: Metabolite_Detected
Activity [12]: 410 nm
Activity (RAW264.7 [7]): Non-Toxic
Drug metabolism [13]: Metabolite detected
solubility [14]: Soluble
Drug metabolism [15]: Metabolite detected
Stability [16]: Stable
solubility [17]: Soluble
Activity [18]: 450 to 500 nm
Drug metabolism [19]: Metabolite detected
Ka (Albumin [8]): 4.1 ×10⁵ /M
Stability [20]: Stable
Drug metabolism [21]: Metabolite_Detected
Activity [22]: 450 to 500 nm
Drug uptake [23]: Not Active
Stability [24]: Stable
Stability [25]: Stable
Drug metabolism [26]: Metabolite detected
Activity [27]: 480 nm
Activity [28]: 467 nm
Activity [29]: 410 nm
Drug metabolism [30]: Metabolite detected
Activity [31]: 560 nm
Drug metabolism [32]: Metabolite detected
Activity [33]: 600 nm
Activity [34]: 450 to 500 nm
solubility [35]: Soluble
Activity [36]: 610 nm
Drug metabolism [10]: Metabolite detected
solubility [37]: Soluble
Drug metabolism [38]: Metabolite detected

O=C(Oc1cc2ccccc2cc1C(=O)O)c1ccccc1
Activity (RAW264.7 [4]): Non-Toxic

O=C(Oc1cc2c(S(=O)(=O)O)cccc2cc1C(=O)O)c1ccccc1
Activity (RAW264.7 [4]): Non-Toxic
